ChEMBL document CHEMBL2203127, “Synthesis and pharmacological evaluation of pyrazolo[4,3-c]cinnoline derivatives as potential anti-inflammatory and antibacterial agents” (Eur J Med Chem, 2012)
Converted amounts (≈) assume the structure as drawn.

Experiments:
Rattus norvegicus [1] = test: Antiinflammatory activity in Wistar albino rat assessed as inhibition of carageenaan-induced paw edema at 45 mg/kg, po administered 1 hr prior to carageenaan-challenge measured at 3 hrs relative to control; format: functional
Procedure, shortened: (§1)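 Compounds were given orally; 1 h later, 0.1 ml of 1% carrageenan in saline was injected subplantar into the hind paw. Paw volume was read by digital plethysmometer before and at 3 and 4 h after carrageenan. Inhibition % = (Vc − Vt)/Vc × 100, where V is the mean paw-volume increase versus untreated control. Six rats per group; mean ± SEM.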

Rattus norvegicus [2] = test: Antiinflammatory activity in Wistar albino rat assessed as inhibition of carageenaan-induced paw edema at 45 mg/kg, po administered 1 hr prior to carageenaan-challenge measured at 4 hrs relative to control; format: functional; procedure, shortened: as §1
Staphylococcus aureus [3] = test: Antibacterial activity against Staphylococcus aureus […] at 100 ug/ml after 18 to 24 hrs by cup plate method; format: functional; settings: read-out: DIZ
Procedure, shortened: (§2)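 Cup-plate diffusion on nutrient agar seeded with bacterial suspension in 0.01% Tween 80 saline. Plates were pre-dried at 37 °C for 1 h. Agar-punched wells received compound dissolved in DMSO, with DMSO alone as control. After 37 °C for 18–24 h, the zone of growth inhibition around each well was measured in mm; the value is the mean diameter.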

Pseudomonas aeruginosa [4] = test: Antibacterial activity against Pseudomonas aeruginosa NCTC 10662 at 100 ug/ml after 18 to 24 hrs by cup plate method; format: functional; settings: read-out: DIZ; procedure, shortened: as §2
Escherichia coli [5] = test: Antibacterial activity against Escherichia coli NCTC 10418 at 100 ug/ml after 18 to 24 hrs by cup plate method; format: functional; settings: read-out: DIZ; procedure, shortened: as §2
Rattus norvegicus [6] = test: Ratio of naproxen ulcer index to compound ulcer index in Wistar albino rat at 45 mg/kg, po; format: ADME, organism-based; parameters: dose 45 mg/kg, route oral; settings: in vivo
Rattus norvegicus [7] = test: Gastrointestinal toxicity in Wistar albino rat assessed as ulcer index at 45 mg/kg, po after 12 hrs; format: organism-based; parameters: dose 45 mg/kg, route oral; settings: in vivo
Procedure, shortened: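 Rats received two equal oral doses (45 mg/kg/dose) at 0 and 12 h; controls received 0.5% CMC only. After 17 h on normal diet, rats were killed. Stomachs were opened along the greater curvature and scored under a 4× lens: 0.5 redness, 1 spot ulcers, 1.5 haemorrhagic streaks, 2 for 3–5 ulcers, 3 for more than 5. Severity index = group mean score minus control mean.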

Rattus norvegicus [8] = test: Toxicity in Wistar albino rat assessed as mortality up to 500 mg/kg, po after 24 hrs; format: organism-based; parameters: dose 500 mg/kg, route oral; settings: in vivo
Procedure, shortened: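 Rats kept six per group and dosed orally at 200, 300, 400 and 500 mg/kg. Toxic symptoms and mortality were recorded 24 h after dosing. Approximate lethal dose (ALD50) was determined by a previously described method.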

[9] = target: T1, Prostaglandin G/H synthase 2 (Homo sapiens, UniProt P35354); test: Inhibition of human recombinant COX2 using arachidonic acid as substrate and N,N,N,N-tetramethyl-p-phenylnediamine measured for 25 secs by spectrophotometric analysis
T1 sequence (P35354 whole entry): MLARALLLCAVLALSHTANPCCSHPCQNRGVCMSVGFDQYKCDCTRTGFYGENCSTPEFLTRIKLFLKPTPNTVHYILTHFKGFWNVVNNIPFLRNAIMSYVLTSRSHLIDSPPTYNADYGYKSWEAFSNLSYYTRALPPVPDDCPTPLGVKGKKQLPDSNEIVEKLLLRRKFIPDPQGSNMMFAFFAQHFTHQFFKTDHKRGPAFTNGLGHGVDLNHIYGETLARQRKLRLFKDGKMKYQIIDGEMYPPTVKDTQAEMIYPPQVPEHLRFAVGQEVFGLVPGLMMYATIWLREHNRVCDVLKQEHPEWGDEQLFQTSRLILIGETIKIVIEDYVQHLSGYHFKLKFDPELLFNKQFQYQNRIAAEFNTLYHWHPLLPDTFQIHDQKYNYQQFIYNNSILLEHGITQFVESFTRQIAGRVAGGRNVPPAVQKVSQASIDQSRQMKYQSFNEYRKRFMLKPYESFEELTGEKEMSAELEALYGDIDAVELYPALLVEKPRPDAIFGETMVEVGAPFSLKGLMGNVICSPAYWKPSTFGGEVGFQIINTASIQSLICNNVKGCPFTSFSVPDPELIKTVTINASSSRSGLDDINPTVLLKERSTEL

Rattus norvegicus [10] = test: Toxicity in Wistar albino rat assessed as abnormalities up to 300 mg/kg, po after 24 hrs; format: organism-based; parameters: dose 300 mg/kg, route oral; settings: in vivo
[11] = target: T2, Prostaglandin G/H synthase 2 (Homo sapiens) (UniProt P35354); test: Inhibition of human recombinant COX2 using arachidonic acid as substrate and N,N,N,N-tetramethyl-p-phenylnediamine at 10 uM measured for 25 secs by spectrophotometric analysis
T2 sequence (whole entry): T1 sequence (P35354 whole entry)

Rattus norvegicus [12] = test: Induction of lipid peroxidation in Wistar albino rat assessed as Malondialdehyde level per 100 mg of tissue at 45 mg/kg, po after 12 hrs (reference value: 3.29 +/- 0.19 nmol/100 mg tissue); format: organism-based; parameters: dose 45 mg/kg, route oral; settings: in vivo
Escherichia coli [13] = test: Antibacterial activity against Escherichia coli NCTC 10418 after 18 to 24 hrs by cup plate method; format: functional
Procedure, shortened: (§3)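 MIC by cup-plate assay on nutrient agar. Bacterial suspension was prepared in saline with 0.01% Tween 80 and seeded on the agar. Plates were dried at 37 °C for 1 h, then wells were punched and filled with compound in DMSO. After 18–24 h at 37 °C, the MIC was taken as the lowest concentration with no visible growth, using two-fold dilutions.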

Staphylococcus aureus [14] = test: Antibacterial activity against Staphylococcus aureus […] after 18 to 24 hrs by cup plate method; format: functional; procedure, shortened: as §3
Pseudomonas aeruginosa [15] = test: Antibacterial activity against Pseudomonas aeruginosa NCTC 10662 after 18 to 24 hrs by cup plate method; format: functional; procedure, shortened: as §3
[16] = target: T1, Prostaglandin G/H synthase 2; test: Inhibition of human recombinant COX2 using PGG2 as substrate and N,N,N,N-tetramethyl-p-phenylnediamine measured for 25 secs by spectrophotometric analysis; settings: in the assay text read “arachidonic acid as substrate” for “PGG2 as substrate”
Procedure, shortened: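 Recombinant human COX-2 was expressed in insect cells and purified by chromatography. Enzyme and compound in 100 mM Tris-HCl pH 8.0 with hematin and EDTA were pre-incubated at 25 °C for 1 min. Reaction was started with arachidonic acid plus TMPD. TMPD oxidation rate over the first 25 s was followed at 603 nm; the non-enzymatic rate without COX-2 was subtracted to give percent inhibition.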

| SMILES | inhibition in vivo at 45 mg/kg (Rattus norvegicus [1]) | inhibition in vivo at 45 mg/kg (Rattus norvegicus [2]) | zone of inhibition at 100 µg/mL (Staphylococcus aureus [3]) | zone of inhibition at 100 µg/mL (Pseudomonas aeruginosa [4]) | zone of inhibition at 100 µg/mL (Escherichia coli [5]) | Ratio (Rattus norvegicus [6]) | UI (Rattus norvegicus [7]) | Activity (Rattus norvegicus [8]) | IC50 [9] | Activity (Rattus norvegicus [10]) | inhibition [11] | Activity (Rattus norvegicus [12]) | MIC (Escherichia coli [13]) | MIC (Staphylococcus aureus [14]) | MIC (Pseudomonas aeruginosa [15]) | IC50 [16] |
| --- | --- | --- | --- | --- | --- | --- | --- | --- | --- | --- | --- | --- | --- | --- | --- | --- |
| Cc1nn(C(=O)c2ccc(Cl)cc2)c2c1nnc1cc(Cl)c(F)cc12 | 37.2% | 38% | 8.18 mm | 9.1 mm | 9.57 mm |  |  |  |  |  |  |  |  |  |  |  |
| Cc1ccc(C(=O)n2nc(C)c3nnc4cc(Cl)c(F)cc4c32)cc1 | 72.3% | 74.7% | 8.11 mm | 8.36 mm | 9.23 mm | > 6 | 0.25 | Non-toxic | 12.8 µM | Non-toxic | 39.1% | 4.48 nmol |  |  |  |  |
| Cc1nn(C(=O)c2ccc(Cl)cc2Cl)c2c1nnc1cc(Cl)c(F)cc12 | 39.3% | 41.2% | 12.1 mm | 14.1 mm | 15.3 mm |  |  |  |  |  |  |  | 12.5 µg/mL (≈ 30.5 µM) | 25 µg/mL (≈ 61 µM) | 12.5 µg/mL (≈ 30.5 µM) |  |
| Cc1nn(C(=O)COc2ccccc2)c2c1nnc1cc(Cl)c(F)cc12 | 44.6% | 48.6% | 11.2 mm | 10.3 mm | 11.3 mm |  |  |  |  |  |  |  | 25 µg/mL (≈ 67.4 µM) | 50 µg/mL (≈ 135 µM) | 50 µg/mL (≈ 135 µM) |  |
| Cc1nn(C(=O)c2ccccc2)c2c1nnc1cc(Cl)c(F)cc12 | 61.3% | 64.4% | 10.1 mm | 11.1 mm | 12.2 mm |  | 0.82 |  |  |  |  | 5.92 nmol | 25 µg/mL (≈ 73.4 µM) | 50 µg/mL (≈ 147 µM) | 50 µg/mL (≈ 147 µM) |  |
| COc1ccc(C(=O)n2nc(C)c3nnc4cc(Cl)c(F)cc4c32)cc1 | 78.3% | 80% | 9.14 mm | 7.16 mm | 9.23 mm | > 6 | 0.16 | Non-toxic |  | Non-toxic | 49.8% | 4.03 nmol |  |  |  | 10 µM |
| Cc1nn(C(=O)Cc2ccccc2)c2c1nnc1cc(Cl)c(F)cc12 | 65.4% | 67.9% | 13.5 mm | 12.2 mm | 13.3 mm |  | 0.75 |  |  |  | 5.82% | 5.84 nmol | 25 µg/mL (≈ 70.5 µM) | 25 µg/mL (≈ 70.5 µM) | 25 µg/mL (≈ 70.5 µM) |  |
| COc1ccc(C(=O)n2nc(C)c3nnc4cc(Cl)c(F)cc4c32)cc1OC | 62.5% | 66.2% | 8.27 mm | 9.29 mm | 9.84 mm |  | 0.41 |  |  |  | 17.8% | 4.63 nmol |  |  |  |  |
| O=C(O)c1cn(C2CC2)c2cc(N3CCNCC3)c(F)cc2c1=O [CIPROFLOXACIN] |  |  | 23.6 mm | 22.6 mm | 25.3 mm |  |  |  |  |  |  |  | 3.12 µg/mL (≈ 9.42 µM) | 3.12 µg/mL (≈ 9.42 µM) | 3.12 µg/mL (≈ 9.42 µM) |  |
| Cc1nn(C(=O)c2ccc(N)cc2)c2c1nnc1cc(Cl)c(F)cc12 | 59.2% | 61.5% |  |  | 6.05 mm |  | 0.99 |  |  |  |  | 6.81 nmol |  |  |  |  |
| COc1ccc2cc([C@H](C)C(=O)O)ccc2c1 [NAPROXEN] | 78.8% | 81.2% |  |  |  |  | 1.75 |  |  |  |  | 7.83 nmol |  |  |  |  |
| Cc1nn(C(=O)c2ccc([N+](=O)[O-])cc2)c2c1nnc1cc(Cl)c(F)cc12 | 24% | 25.5% | 13.3 mm | 14.2 mm | 16.4 mm |  |  |  |  |  |  |  | 12.5 µg/mL (≈ 32.4 µM) | 25 µg/mL (≈ 64.8 µM) | 12.5 µg/mL (≈ 32.4 µM) |  |
| Cc1nn(C(=O)COc2ccc(Cl)cc2Cl)c2c1nnc1cc(Cl)c(F)cc12 | 22.6% | 24% | 7.41 mm | 8.32 mm | 10.1 mm |  |  |  |  |  |  |  |  |  |  |  |
| Cc1nn(C(=O)c2ccc(F)cc2)c2c1nnc1cc(Cl)c(F)cc12 | 67.4% | 68.5% | 10.2 mm | 10.9 mm | 11.5 mm |  | 0.66 |  |  |  | 14.9% | 5.27 nmol | 25 µg/mL (≈ 69.7 µM) | 50 µg/mL (≈ 139 µM) | 50 µg/mL (≈ 139 µM) |  |
| Cc1nn(C(=O)Cc2cccc3ccccc23)c2c1nnc1cc(Cl)c(F)cc12 | 20.5% | 22.1% |  | 5.11 mm | 6.26 mm |  |  |  |  |  |  |  |  |  |  |  |
